Active and inactive are the calls of the source. The rule behind the calls is not given here.
Key:
Lactococcus lactis [1] = assay: Binding affinity to Lactococcus lactis subsp. lactis C2 ATCC 11454 membrane surface measured after first washout with buffer by fluorescence assay; type: functional
Procedure, shortened: (§1)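 L. lactis C2 grown 18 h at 27 °C in M17 (4% v/v inoculum). 200 µl culture, in triplicate, pelleted (9000g, 2 °C, 10 min); supernatant background subtracted. Pellet resuspended in peptide-isoluminol probe (DMF, diluted in pH 6.4 phosphate buffer, 0.01 M, 0.1 ionic strength) for 10 min at 27 °C. Fluorescence read at ex 360/em 430 nm, then repeated centrifugation/buffer washes; fraction retained calculated.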

Lactococcus lactis [2] = assay: Binding affinity to Lactococcus lactis subsp. lactis C2 ATCC 11454 membrane surface by fluorescence assay; type: functional; procedure, shortened: as §1
Lactococcus lactis [3] = assay: Binding affinity to Lactococcus lactis subsp. lactis C2 ATCC 11454 membrane surface measured after second washout with buffer by fluorescence assay; type: functional; procedure, shortened: as §1
Salmonella typhimurium [4] = assay: Binding affinity to Salmonella Typhimurium ATCC 14028 membrane surface measured after fourth washout with buffer by fluorescence assay; type: functional, organism-based; conditions: Salmonella enterica subsp. enterica serovar Typhimurium
Procedure, shortened: (§2)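 Cell pellets were exposed to peptide-isoluminol probe in pH 6.4 phosphate buffer (0.01 M, 0.1 ionic strength). Probe remaining on cells was then tracked through repeated buffer wash cycles by fluorescence at ex 360/em 430 nm.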

Escherichia coli [5] = assay: Binding affinity to Escherichia coli ATCC 47076 membrane surface measured after fourth washout with buffer by fluorescence assay; type: functional, organism-based; procedure, shortened: as §2
Salmonella typhimurium [6] = assay: Binding affinity to Salmonella Typhimurium ATCC 14028 membrane surface by fluorescence assay; type: functional, organism-based; conditions: Salmonella enterica subsp. enterica serovar Typhimurium; procedure, shortened: as §2
Escherichia coli [7] = assay: Binding affinity to Escherichia coli ATCC 47076 membrane surface by fluorescence assay; type: functional, organism-based; procedure, shortened: as §2
Staphylococcus aureus [8] = assay: Binding affinity to Staphylococcus aureus ATCC 25923 membrane surface by fluorescence assay; type: functional, organism-based; procedure, shortened: as §2
Salmonella typhimurium [9] = assay: Binding affinity to Salmonella Typhimurium ATCC 14028 membrane surface measured after second washout with buffer by fluorescence assay; type: functional, organism-based; conditions: Salmonella enterica subsp. enterica serovar Typhimurium; procedure, shortened: as §2
Escherichia coli [10] = assay: Binding affinity to Escherichia coli ATCC 47076 membrane surface measured after second washout with buffer by fluorescence assay; type: functional, organism-based; procedure, shortened: as §2
Staphylococcus aureus [11] = assay: Binding affinity to Staphylococcus aureus ATCC 25923 membrane surface measured after second washout with buffer by fluorescence assay; type: functional, organism-based; procedure, shortened: as §2

Activity (Lactococcus lactis [1])	Activity (Lactococcus lactis [2])	Activity (Lactococcus lactis [3])	Activity (Salmonella typhimurium [4])	Activity (Salmonella typhimurium [6])	Activity (Salmonella typhimurium [9])	Compound	Activity (Escherichia coli [5])	Activity (Escherichia coli [7])	Activity (Staphylococcus aureus [8])	Activity (Escherichia coli [10])	Activity (Staphylococcus aureus [11])
23%	34%	10%	Active	–	–	CCN(CCCCCCNC(=O)COCC(=O)N[C@@H](CCCCN)C(=O)N[C@@H](CCCCN)C(=O)N[C@@H](CCCCN)C(=O)O)c1ccc2c(=O)[nH][nH]c(=O)c2c1	Active	–	–	–	–
Active	15%	Active	–	15%	Active	CCN(CCCCCCNC(=O)COCC(=O)NC(CCC(=O)O)C(=O)NC(CCC(=O)O)C(=O)O)c1ccc2c(=O)[nH][nH]c(=O)c2c1 (centres undefined)	–	15%	15%	Active	Active

From ChEMBL document CHEMBL1156008, “Synthesis of novel isoluminol probes and their use in rapid bacterial assays” (Bioorg Med Chem Lett, 2009)
